According to PMC11474258 (RSC Advances, 2024):
≈ marks a conversion by molar mass, not a printed value.

Legend:
[1] = Spectral titration of phenol with guanidine HCl; details: calculated from the binding isotherm of phenol with guanidine HCl
[2] = cited from earlier work
Solubility of curcumin = format: physicochemical; details: in the presence of FAM-Y4R4; absorption peak at 425 nm, curcumin standard curve
[3] = Overall binding constant of curcumin; details: average of fluorescence (tyrosine) and UV-vis (phenol) titration
[4] = UV-vis titration of curcumin with phenol; format: binding; details: isotherm at 430 nm, 1:1 model, non-linear regression
In short: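 Curcumin was spectroscopically titrated with phenol, which stands in for the tyrosine side chain. The binding isotherm was plotted from absorbance at 430 nm. Ka was fitted by nonlinear regression to a one-host-to-one-guest binding model.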

A549 cells = assay: MTT cell viability assay; format: cell-based; details: 18 h, triplicates, CX4 alone up to 200 μM
In short: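 A549 cells were grown in DMEM/F12 with 10% heat-inactivated FBS and 1% penicillin/streptomycin at 37 °C, 5% CO2. They were seeded at 1×10^4 cells/well and exposed in triplicate for 18 h to a range of test compound concentrations, alone or complexed with peptide. CX4 was at most 4 mM in complexes. MTT absorbance was read at 570 nm and reported as mean ± standard error, with Tukey test (P < 0.05).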

[5] = concentrations up to 5 mM; cited from earlier work

Cl.N=C(N)N [guanidine HCl]
binding energy [1]: 8.13 kcal/mol

COc1cc(/C=C/C(=O)CC(=O)/C=C/c2ccc(O)c(OC)c2)ccc1O [curcumin]
solubility in water [2]: 0.03 µM (≈ 0.0111 µg/mL)
solubility of curcumin when bound to the tyrosines of FAM-Y4R4 (Solubility of curcumin): 0.4 µM
overall binding constant Ka (average of the two values) [3]: 2.38e+06 M⁻¹
Ka of curcumin to phenol [4]: 4.6e+06 M⁻¹

O=S(=O)(O)c1cc2c(O)c(c1)Cc1cc(S(=O)(=O)O)cc(c1O)Cc1cc(S(=O)(=O)O)cc(c1O)Cc1cc(S(=O)(=O)O)cc(c1O)C2 [CX4, p-sulfonatocalix[4]arene]
maximum decrease in cell viability (A549 cells): ≤ 22%
hemolytic toxicity [5]: no hemolytic toxicity
